{"data": "Experimental data from different studies", "target": "Death-associated protein kinase 1 (DAPK1, Homo sapiens, UniProt P53355)", "note": "Protocols differ between the studies behind these lines."}
{"Compound": "CCN1CCN(Cc2ccc(C(=O)Nc3ccc(C)c(Oc4ccc5c(c4)CC(=O)N5)c3)cc2C(F)(F)F)CC1", "test": "binding, competition with immobilised ligand", "setting": "1 µM", "remaining binding": "100%"}
{"Compound": "N[C@@H]1CCN(c2nccc(-c3cnn4ncccc34)n2)C1", "test": "binding", "setting": "1 µM", "remaining binding": "97%"}
{"Compound": "O=C1CCc2cc(Nc3cc(OC4CCOCC4)c([N+](=O)[O-])cc3Cl)ccc2N1", "test": "cell-free assay, competition with immobilised ligand", "setting": "1 µM", "remaining binding": "90%"}
{"Compound": "O=C(c1ccc(Nc2ncc(Cl)c(-c3cc4ccccc4s3)n2)cc1)N1CCC(N2CCCC2)CC1", "test": "binding, competition with immobilised ligand", "setting": "1 µM", "remaining binding": "20%"}
{"Compound": "CC1CCCN1c1nccc(-c2cnn3ncccc23)n1 (centres unmarked)", "test": "binding", "setting": "1 µM", "remaining binding": "99%"}
{"Compound": "C[C@H](c1ccc(F)cc1)N(Cc1cccc(C(=O)O)c1)C(=O)c1cnc2ccccc2c1", "test": "cell-free assay, competition with immobilised ligand", "setting": "1 µM", "remaining binding": "97%"}
{"Compound": "CN(CCCC(F)(F)F)c1nccc(-c2cnn3ncccc23)n1", "test": "binding", "setting": "1 µM", "remaining binding": "100%"}
{"Compound": "Cc1cnc(Nc2ccc(C(=O)N3CCC(N4CCCC4)CC3)cc2)nc1-c1cc2ccccc2s1", "test": "binding, competition with immobilised ligand", "setting": "1 µM", "remaining binding": "16%"}
{"Compound": "FC(F)(F)Oc1cccc(-c2cnc3ccc(-c4ccncc4)nn23)c1", "test": "cell-free assay, competition with immobilised ligand", "setting": "5 µM", "remaining binding": "89%"}
{"Compound": "COc1cnc(Nc2cccc(S(N)(=O)=O)c2)nc1N1CCN(c2ccccc2)C(=O)C1", "test": "binding, competition with immobilised ligand", "setting": "1 µM", "remaining binding": "95%"}
{"Compound": "COc1ncc2cc3ccccc3nc2c1C#N", "test": "cell-free assay, competition with immobilised ligand", "setting": "5 µM", "remaining binding": "95%"}
{"Compound": "COc1cc(-c2cn(C3CCc4c(F)cccc4N(CC(F)(F)F)C3=O)nn2)ccc1-n1cnc(C)c1 (centres unmarked)", "test": "cell-free assay, competition with immobilised ligand", "setting": "1 µM", "remaining binding": "99%"}
{"Compound": "c1cnn2ncc(-c3ccnc(N4CCC45COC5)n3)c2c1", "test": "binding", "setting": "1 µM", "remaining binding": "79%"}
{"Compound": "Cn1nc(C(=O)NCc2ccc(C(=O)O)cc2)cc1-c1ccc2[nH]ccc2c1", "test": "cell-free assay, competition with immobilised ligand", "setting": "0.1 µM", "remaining binding": "97%"}
{"Compound": "CN(C)c1nccc(-c2cnn3ncccc23)n1", "test": "binding", "setting": "1 µM", "remaining binding": "100%"}
{"Compound": "O=C(NCC1CCOCC1)c1n[nH]cc1NC(=O)c1c(F)cccc1F", "test": "binding, competition with immobilised ligand", "setting": "1 µM", "remaining binding": "96%"}
{"Compound": "NS(=O)(=O)c1cc(NC(=O)C2(c3ccccc3Cl)CC2)ccc1Oc1cccc(Cl)c1", "test": "cell-free assay, competition with immobilised ligand", "setting": "1 µM", "remaining binding": "98%"}
{"Compound": "C[C@@H]1CCN(c2nccc(-c3cnn4ncccc34)n2)C1", "test": "binding", "setting": "1 µM", "remaining binding": "79%"}
{"Compound": "O=C(NCCCN1CCOCC1)c1ccc(Nc2ncc(Cl)c(-c3ccc(Cl)s3)n2)cc1", "test": "binding, competition with immobilised ligand", "setting": "1 µM", "remaining binding": "22%"}
{"Compound": "CNCc1ccccc1-c1csc([C@H](C)Nc2nc(C)nc3cc(OC)c(OC)cc23)c1", "test": "cell-free assay, competition with immobilised ligand", "setting": "1 µM", "remaining binding": "100%"}
